Screening data from PubChem BioAssay.
The sample as a whole holds a higher share of hits than the screen did.
CHOP inh: blocks CHOP induction under ER stress; CHO-K1 CHOP-promoter luciferase, tunicamycin-induced, 15-18 h; inhibition, % at 10 µM; hit rate 3.8% among 220,000;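 active = compounds that reduced the stress-induced luciferase reporter signal by more than about 70% of percent inhibition, limit read from the data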
UPR CHOP act: apoptotic UPR (CHOP) activation | CHO-CHOP luciferase reporter, luminescence; percent of tunicamycin response over DMSO baseline | activation, % at 10 µM | hit rate 0.34% among 330,000 | AID 449763;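 active = at 10 µM dose, activation of 40% or more, normalized to positive control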
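Dosing – one dose, 10 µM in 0.5% DMSO · System – CHO-CHOP cells, stable luciferase reporter of PERK-eIF2a-CHOP signalling · Input – 500 cells/well · Control set – tunicamycin 10 µg/mL final as positive, DMSO-only wells as negative · Timing – 6 h compound treatment, 37 °C · Measure – % activation vs tunicamycin · Technique – luminescence read with Steady-Glo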
XBP1 UPR activ: adaptive UPR (XBP1) activation; CHO-XBP1 luciferase reporter, IRE1-XBP1 UPR activation, luminescence; percent of tunicamycin response, DMSO as zero; activation, % at 20 µM; hit rate 0.33% among 330,000; AID 463104;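 active = versus positive control, 20 µM dose yields 30% or more activation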
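incubation = overnight seeding at 37 °C, 6 h compound treatment at 37 °C | assay system = CHO-XBP1 cells stably carrying IRE1-XBP1-driven luciferase reporter | input = 1000 cells per well | detection = luciferase luminescence | dosing = single point, 20 µM final compound, 1% DMSO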
Jurkat NFkB inh: lowers PMA/ionomycin-induced NF-kB signal in Jurkat cells. inhibition, % at 4 µM. PMA/ionomycin-induced NF-kB luciferase reporter, luminescence. hit rate 0.53% among 330,000. AID 435003; in the data active = inhibition above about 50%
697 NFkB inh: lowers PMA/ionomycin-induced NF-kB signal in 697 B cells; hit rate 0.33% among 330,000; 697 B-cell NF-kB luciferase reporter, 16 h; AID 435022; inhibition, % at 4 µM; in the data active = inhibition above about 35%
Jurkat NFkB conf: inhibitors of the PMA/ionomycin-induced NF-kB reporter in Jurkat cells, retest; shares compounds with Jurkat NFkB inh; Jurkat NF-kB luciferase, 16 h; inhibition, % at 4 µM; hit rate 27% among 2,700; AID 435020;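 active = inhibition reaching about 45% at 4 µM in either replicate, limit read from the data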
A number is an active result; – = inactive; · = no result shown.

SMILES	CHOP inh	UPR CHOP act	XBP1 UPR activ	Jurkat NFkB inh	697 NFkB inh	Jurkat NFkB conf
CCCCCCCOc1ccc(OC(=O)c2ccncc2)cc1	–	–	–	80	–	55
CN(Cc1ccccc1)C(=O)c1cccc(NC(=O)C2CCCN(C(=O)OC(C)(C)C)C2)c1 (configuration not stated)	·	–	–	–	–	·
O=C(CN1CCSC1=O)N1CCN(S(=O)(=O)c2ccccc2)CC1	·	–	–	–	–	·
Cc1nc2ccc(C(=O)N3c4ccccc4CC3C)cc2s1 (configuration not stated)	–	–	–	55	–	–
COc1ccc(NC(=O)C(=O)NCCC2CCCCN2S(=O)(=O)c2ccc(F)cc2)cc1 (configuration not stated)	·	–	–	60	–	–
COc1cccc(NC(=O)c2cc3ccccc3o/c2=N\O)c1	·	–	–	–	–	–
Cc1cccc(NC(=O)/C=C/c2cccs2)n1	–	–	–	–	–	–
COc1cccc(N2CCN(C(=O)c3ccc(CS(=O)Cc4ccc(C)cc4)o3)CC2)c1 (configuration not stated)	·	–	–	–	–	·
COc1cccc(C2CC(=O)Nc3cc4c(cc32)CCC4)c1 (configuration not stated)	–	–	–	61	–	51
O=C(NCc1cccnc1)c1ccc(COc2ccccc2Cl)o1	–	–	–	56	–	–
c1ccc(CN2CCC(Nc3ncnc4sccc34)CC2)cc1	–	–	–	58	–	–
CCOc1ccccc1N(CC(=O)NC1CCCCC1)S(=O)(=O)c1ccccc1	·	–	–	–	–	·
O=C(Nc1ccc(-c2nc3ccc(NC(=O)c4cccs4)cc3[nH]2)cc1)c1cccs1	–	–	–	91	–	–
COCC1CCCCN1C(=O)c1cc(COc2ccc3ncccc3c2)on1 (configuration not stated)	·	–	–	–	–	·
O=C(NNC(=O)c1ccccc1O)c1cc2ccccc2o1	·	–	–	–	–	·
NS(=O)(=O)c1ccc(NC(=O)c2cc(Cl)sc2Cl)cc1	·	–	–	–	–	·
O=C(CCN1CCN(CCO)CC1)Nc1ccc(OCc2ccccc2)cc1	–	–	–	–	–	·
Cc1cc2oc(=O)cc(CN3CCN(Cc4ccccc4)CC3)c2cc1Cl	–	–	–	–	–	·
O=C(Nc1nc2ccc(S(=O)(=O)N3CCCC3)cc2s1)C1CCCCC1	·	–	–	62	–	58
NNC(=O)c1cc2cc3ccccc3nc2s1	–	–	–	–	–	·
COc1cccc(CNC(=O)c2nnn(CC(=O)Nc3cccc(C)c3)c2N)c1	·	–	–	–	–	·
O=C(NCc1ccc2c(c1)OCO2)c1nc(S(=O)(=O)Cc2ccccc2)ncc1Cl	·	–	–	–	–	·
CC(C)CC(=O)NC(=S)Nc1cccc(NC(=O)c2ccccc2)c1	–	–	–	–	–	·
COc1cc(NC(=O)N2CCNC2=O)cc(C(=O)Nc2cccc(C(F)(F)F)c2)c1	74	–	–	67	–	51
O=C(Nc1ccc(Br)cn1)C1CCCN1S(=O)(=O)c1ccccc1 (configuration not stated)	–	–	–	–	–	·
SMILES	CHOP inh	UPR CHOP act	XBP1 UPR activ	Jurkat NFkB inh	697 NFkB inh	Jurkat NFkB conf
COC(=O)c1sc(NC(=O)c2ccoc2C)nc1C	–	·	·	·	·	·
CC1(c2ccc(Cl)cc2)NC(=O)N(CC(=O)NC(=O)NCc2ccco2)C1=O (configuration not stated)	–	–	–	–	–	·
CC(C)(C)OC(=O)C[C@H]1C/C=C\C[C@@H](CC(=O)N(CCO)Cc2ccccc2)C(=O)N[C@@H](Cc2ccccc2)COC1=O	·	–	–	–	–	·
CCOc1cc(C#N)c(NC(=O)c2cccnc2)cc1OCC	·	–	–	62	–	52
COc1cc(/C=C2\SC(=Nc3ccc(O)cc3)NC2=O)cc(OC)c1OC	–	–	–	59	–	–
COc1ccc(CNC(=O)CN(Cc2ccc(OC)cc2)C(=O)CCC(=O)Nc2ccccn2)cc1	·	–	–	–	–	·
COc1cc2c(cc1OC)CN(CCC(C)c1ccc(Cl)cc1)CC2 (configuration not stated)	·	–	–	–	–	·
CCNC(=O)OCc1cn(-c2ccc(Cl)cc2)nn1	–	–	–	–	–	·
CCn1c(/C=C/c2c[nH]c3ccccc23)nc2ccccc2c1=O	–	–	–	–	–	–
Cc1nc2scc(-c3ccccc3)c2c(=O)n1N	–	–	–	–	–	·
COc1ccc(NC(=O)c2ccc(CNc3c(N4CCCC4)c(=O)c3=O)cc2)cc1Cl	–	–	–	–	–	·
Cc1c(C)c2ccc(OCC(=O)Nc3ccccn3)c(C)c2oc1=O	·	–	–	91	–	94
Cc1ccc(S(=O)(=O)N2CCCCC2CCNC(=O)C(=O)NCc2cccnc2)cc1 (configuration not stated)	·	–	–	62	–	–
COc1ccc2[nH]c3c(c2c1)CCNC3C1CC=C(C)CC1 (configuration not stated)	–	–	–	58	–	–
COc1cc(C)c(Cl)cc1S(=O)(=O)NC1CC(C)(C)NC(C)(C)C1	–	–	–	–	–	·
Cc1cc(C)n(-c2nc(NC(C)C)nc(NC(C)C)n2)n1	–	–	–	–	–	·
CCN(CC)S(=O)(=O)c1cccc(C(=O)NCCc2ccccc2)c1	·	–	–	–	–	·
CCOc1ccc(Nc2nc(N)nc(CCl)n2)cc1	–	–	–	59	–	–
Cc1ccc(S(=O)(=O)NCc2ccncc2)cc1C	–	–	–	52	–	55
Cc1cc(C(=O)CN2C(=O)C3CC=CCC3C2=O)c(C)n1-c1ccccc1 (configuration not stated)	–	–	–	–	–	–
COc1cc2sc3ccc(-c4ccc(CN5CCOCC5)cc4)cc3c(=O)c2cc1OC	·	–	–	–	–	·
CC(=O)c1ccc(N2CCN(CC(=O)Nc3ccccc3C(=O)NC3CC3)CC2)c(F)c1	·	–	–	–	–	·
COc1ccccc1C(=O)Nc1ccc(N2CCCCC2)cc1	–	–	–	–	–	–
CCN(CC)c1ccc(/C=N/NC(=O)c2ccc3nc[nH]c3c2)c(O)c1	–	–	–	55	–	–
CC(C)N(C)Cc1nnnn1CC(=O)NCCc1cccc(C(F)(F)F)c1	·	–	–	–	–	·
COc1cc(/C=N/NS(=O)(=O)c2ccc(C)cc2)ccc1OCc1cccc(C(=O)O)c1	–	–	–	62	–	–
CCOC(=O)C1=C(CC)OC(N)=C(C#N)C1c1ccc(OC)c(C)c1OC (configuration not stated)	–	–	–	–	–	·
Cc1cccc(Nc2nc(N)nc(CCl)n2)c1C	–	–	–	88	–	–
COCCCNC(=O)c1cn(CC(C)C)c(=O)c2c1c1ccccc1n2C	–	–	–	–	–	·
COc1ccc(-c2cc(N)n(S(=O)(=O)c3ccc(F)cc3)n2)cc1OC	–	–	–	–	–	·
